{
  "source": "paper PMC10150624",
  "about": "(Journal of Enzyme Inhibition and Medicinal Chemistry, 2023)",
  "key": {"A549 cells [1]": {"system": "A549 cells", "assay": "AO/EB fluorescent staining, morphology of apoptotic cells", "assay_type": "cell-based", "settings": "A549 cells, 1, 5 or 10 μM, 48 h", "how_it_was_run": "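A549 cells seeded in 6-well plates at 3.6 × 10^5/mL and grown 24 h, then exposed to test compound for a further 48 h; untreated A549 cells served as control. Cells were stained for a few min with AO/EB dual fluorescent solution, then viewed and photographed by forward fluorescence microscopy for apoptotic morphology.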"}, "EGFR^L858R/T790M": {"biological_target": "EGFR^L858R/T790M (Homo sapiens, UniProt P00533, L858R/T790M)", "sequence (P00533 25-1210 T790M/L858R)": "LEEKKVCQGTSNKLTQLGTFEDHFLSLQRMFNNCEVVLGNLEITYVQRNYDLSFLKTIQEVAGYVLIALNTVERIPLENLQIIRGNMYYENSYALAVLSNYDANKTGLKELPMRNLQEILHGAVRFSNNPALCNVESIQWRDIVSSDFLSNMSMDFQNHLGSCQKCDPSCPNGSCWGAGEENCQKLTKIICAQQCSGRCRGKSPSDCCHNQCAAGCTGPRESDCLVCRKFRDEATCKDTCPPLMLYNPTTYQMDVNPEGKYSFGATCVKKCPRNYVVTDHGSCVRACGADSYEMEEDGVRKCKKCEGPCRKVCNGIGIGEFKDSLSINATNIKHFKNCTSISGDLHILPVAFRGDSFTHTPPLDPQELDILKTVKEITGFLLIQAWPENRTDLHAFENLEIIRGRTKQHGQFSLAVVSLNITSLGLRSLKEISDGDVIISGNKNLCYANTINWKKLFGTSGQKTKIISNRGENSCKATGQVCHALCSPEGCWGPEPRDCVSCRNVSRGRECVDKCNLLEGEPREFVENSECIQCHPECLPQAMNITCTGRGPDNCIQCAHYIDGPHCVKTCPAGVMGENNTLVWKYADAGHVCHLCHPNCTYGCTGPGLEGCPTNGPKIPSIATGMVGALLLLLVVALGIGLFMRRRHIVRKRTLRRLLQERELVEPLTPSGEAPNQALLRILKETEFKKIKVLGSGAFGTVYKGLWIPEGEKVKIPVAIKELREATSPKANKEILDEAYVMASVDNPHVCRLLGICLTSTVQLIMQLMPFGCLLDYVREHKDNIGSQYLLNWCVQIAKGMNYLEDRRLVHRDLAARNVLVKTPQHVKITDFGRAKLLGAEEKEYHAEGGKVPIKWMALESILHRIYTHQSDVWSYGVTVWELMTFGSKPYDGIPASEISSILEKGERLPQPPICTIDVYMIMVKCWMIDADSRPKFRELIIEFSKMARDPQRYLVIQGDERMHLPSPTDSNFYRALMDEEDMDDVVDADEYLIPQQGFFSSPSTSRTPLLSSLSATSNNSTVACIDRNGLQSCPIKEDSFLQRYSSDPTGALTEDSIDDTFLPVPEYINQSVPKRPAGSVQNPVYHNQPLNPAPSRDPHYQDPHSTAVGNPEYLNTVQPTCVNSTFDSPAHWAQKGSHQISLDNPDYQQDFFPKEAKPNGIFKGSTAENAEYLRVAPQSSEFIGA", "assay": "EGFR kinase inhibition by ELISA, L858R/T790M", "assay_type": "biochemical", "settings": "EGFR^L858R/T790M versus EGFR^WT, kinase assay"}, "A549 cells [2]": {"system": "A549 cells", "assay": "Wound healing", "assay_type": "cell-based", "settings": "5 or 10 μM, 0, 24 and 48 h", "how_it_was_run": "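Wound-healing format with A549 cells at 3.6 × 10^5/well, exposed to test compound and imaged at 0, 24 and 48 h. Cell migration into the wound was assessed by microscopy and photography.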"}, "H1975 cells [3]": {"system": "H1975 cells", "assay": "Apoptosis by flow cytometry, Annexin V/PI double staining", "assay_type": "cell-based", "settings": "H1975, 10 μM, 48 h; total apoptotic cells (Q2 + Q3)", "how_it_was_run": "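H1975 cells in log growth seeded at 3 × 10^5/well, held 24 h at 37 °C, 5% CO2, then exposed to test compound at several concentrations for 48 h. Cells harvested by trypsin, PBS-washed, stained with Annexin V-APC for 30 min and then PI for 3 min at room temperature in the dark, diluted in saline and read at once by flow cytometry. Total apoptotic fraction taken as Q2 + Q3.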"}, "H1975 cells [4]": {"system": "H1975 cells", "assay": "Cell cycle progression by flow cytometry", "assay_type": "cell-based", "settings": "24 h", "how_it_was_run": "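H1975 cells seeded at 3 × 10^5/well and cultured 24 h, then treated with test compound (0.2, 1.0, 5 μM) for 24 h at 37 °C. Cells PBS-washed, fixed overnight in ice-cold 70% ethanol, washed again and stained with PI for 30 min at room temperature in the dark. DNA content analysed by flow cytometry to give the G2/M fraction against an untreated control.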"}},
  "data": [
    {"compound": "C=C(Cl)C(=O)Nc1cc(Nc2nc(Nc3cnn(C)c3)c3sccc3n2)c(OC)cc1N(C)CCN(C)C", "note": "[Compound B7, 2-chloro-N-(2-((2-(dimethylamino)ethyl)(methyl)amino)-4-methoxy-5-((4-((1-methyl-1H-pyrazol-4-yl)amino)thieno[3,2-d]pyrimidin-2-yl)amino)phenyl)acrylamide]", "values": [
      {"measurement": "apoptosis induction, cell morphology", "setting": "A549 cells [1]", "result": "induce apoptosis in A549 cells in a concentration-dependent manner"},
      {"measurement": "selectivity for EGFR^WT", "setting": "EGFR^L858R/T790M", "result": "more than 16 fold"},
      {"measurement": "wound healing", "setting": "A549 cells [2]", "result": "wound healing was slower in the treated group than that in the blank control group"}
    ]},
    {"compound": "C=C(Cl)C(=O)Nc1cc(Nc2nc(N3CCc4sccc4C3)c3sccc3n2)c(OC)cc1N(C)CCN(C)C", "note": "[Compound B1, 2-chloro-N-(5-((4–(6,7-dihydrothieno[3,2-c]pyridin-5(4H)-yl)thieno[3,2-d]pyrimidin-2-yl)amino)-2-((2-(dimethylamino)ethyl)(methyl)amino)-4-methoxyphenyl)acrylamide]", "values": [
      {"measurement": "apoptosis rate", "setting": "H1975 cells [3]", "result": 22.1, "unit": "%"},
      {"measurement": "apoptosis induction, cell morphology", "setting": "A549 cells [1]", "result": "induce apoptosis in A549 cells in a concentration-dependent manner"},
      {"measurement": "percentage of G2/M-phase cells", "setting": "H1975 cells [4]; H1975, 0.2 μM", "result": 24.41, "unit": "%"},
      {"measurement": "percentage of G2/M-phase cells", "setting": "H1975 cells [4]; H1975, 1.0 μM", "result": 27.68, "unit": "%"},
      {"measurement": "percentage of G2/M-phase cells", "setting": "H1975 cells [4]; H1975, 5 μM", "result": 31.47, "unit": "%"},
      {"measurement": "selectivity for EGFR^WT", "setting": "EGFR^L858R/T790M", "result": "more than 76 fold"},
      {"measurement": "wound healing", "setting": "A549 cells [2]", "result": "wound healing was slower in the treated group than that in the blank control group"}
    ]}
  ]
}
